In ChEMBL document CHEMBL1146089, “Development of the first potential covalent inhibitors of anandamide cellular uptake” (J Med Chem, 2006) one finds IC50 and inhibition data, which are given here for 21 molecules.

Experiment [1] has as its system RBL-2H3. As to the kind of experiment: Inhibition of uptake of [14C]anandamide pre-incubated for 1 hr with intact RBL2H3 cells expressing AEA membrane transporter. Type of experiment: functional, cell-based. The note with it: Rattus norvegicus. A digest of the protocol: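 RBL-2H3 cells preincubated with compound 60 min at 25 °C under normal lab light. Cells then washed 3× with medium containing 0.2% BSA and 2× with BSA-free medium, then given [14C]AEA for 5 min without inhibitor. Uptake was taken as residual [14C]AEA in the medium (CHCl3/CH3OH 2:1 extraction, scintillation counting). IC50, N = 3.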

Experiment [2] relates to RBL-2H3. Kind of experiment: Inhibition of uptake of [14C]anandamide co-incubated with RBL2H3 cells expressing AEA membrane transporter. Type of experiment: functional, cell-based. The settings on record: Rattus norvegicus. The gist of the method: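 RBL-2H3 cells incubated with [14C]AEA for 5 min at 37 °C with increasing compound concentrations, sometimes after a 10 min preincubation with compound. Uptake was taken as residual [14C]AEA in the medium after CHCl3/CH3OH 2:1 extraction and scintillation counting. Nonspecific binding was measured with 100 µM AEA. IC50 calculated, mean ± SE, N = 3.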

Experiment [3] addresses T1, Fatty-acid amide hydrolase 1 (Rattus norvegicus, UniProt P97612).
T1 sequence (P97612 whole entry): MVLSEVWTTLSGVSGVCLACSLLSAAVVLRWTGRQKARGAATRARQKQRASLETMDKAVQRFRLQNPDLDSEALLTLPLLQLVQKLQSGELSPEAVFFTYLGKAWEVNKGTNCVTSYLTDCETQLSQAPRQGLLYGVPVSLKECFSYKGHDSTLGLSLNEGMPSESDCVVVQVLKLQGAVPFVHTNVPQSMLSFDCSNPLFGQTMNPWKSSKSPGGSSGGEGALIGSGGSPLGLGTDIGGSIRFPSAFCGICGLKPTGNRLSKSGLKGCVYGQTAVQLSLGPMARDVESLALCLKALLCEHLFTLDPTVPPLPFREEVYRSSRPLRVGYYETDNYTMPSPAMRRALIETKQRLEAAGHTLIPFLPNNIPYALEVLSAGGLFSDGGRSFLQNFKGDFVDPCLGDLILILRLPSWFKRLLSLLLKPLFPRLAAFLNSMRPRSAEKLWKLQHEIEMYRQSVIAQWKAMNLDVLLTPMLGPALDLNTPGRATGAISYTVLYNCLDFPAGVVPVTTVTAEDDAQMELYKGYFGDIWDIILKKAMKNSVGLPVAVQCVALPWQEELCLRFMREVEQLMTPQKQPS
As to the kind of experiment: Inhibition of [14C]anandamide hydrolysis in rat brain membrane in the absence of UV irradiation. It counts as functional, cell membranes.

The target in experiment [4] is T1, Fatty-acid amide hydrolase 1. Kind of experiment: Inhibition of [14C]anandamide hydrolysis in rat brain membrane.
Experiment [5] relates to C6. As to the kind of experiment: Inhibition of [14C]anandamide uptake in C6 cells expressing AEA membrane transporter under UV irradiation at 5 uM. Type of experiment: functional. The note with it: Rattus norvegicus, C6, light or radiation study. The gist of the method:
(§1)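 Rat C6 glioma cells preincubated with compound 8 min at 25 °C, either in the dark or under UV light (315-400 nm, 125W). Cells then washed 3× with medium containing 0.2% BSA and 2× with BSA-free medium, then given [14C]AEA for 5 min with no inhibitor present. Uptake was taken as residual [14C]AEA in the medium (CHCl3/CH3OH 2:1 extraction, scintillation counting). Nonspecific binding was measured with 100 µM AEA. Values are % inhibition, mean ± SE, N = 3 or 6.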

Experiment [6] has as its system C6. Kind of experiment: Inhibition of [14C]anandamide uptake in C6 cells expressing AEA membrane transporter in dark at 5 uM. It counts as functional. The settings on record: Rattus norvegicus. A digest of the protocol:
as §1

The subject of experiment [7] is C6. As to the kind of experiment: Inhibition of [14C]anandamide uptake in C6 cells expressing AEA membrane transporter in dark at 10 uM. The settings on record: Rattus norvegicus. Type of experiment: functional. The gist of the method: as §1
In experiment [8] the test system is C6. As to the kind of experiment: Inhibition of [14C]anandamide uptake in C6 cells expressing AEA membrane transporter under UV irradiation at 10 uM. The settings on record: Rattus norvegicus, C6, light or radiation study. Type of experiment: functional. The gist of the method: as §1

Structures are written as SMILES.

A word on the IC50: it is the concentration needed to halve the response being measured. On to `O=C(CCCCCCC/C=C\CCCCCCCCBr)N[C@H](CO)Cc1ccc(O)cc1`, for which the 50% inhibitory concentration (IC50) in experiment [1] is > 25 µM; in experiment [2], 10.2 µM.

As to `O=C(CCCCCCC/C=C\CCCCCCCCI)N[C@H](CO)Cc1ccc(O)cc1`, the IC50 is > 25 µM in experiment [1] and 10.8 µM in experiment [2].

Turning to `CCCCCCCC/C=C\CCCCCCCC(=O)N[C@H](CO)Cc1ccc(C(=O)CCl)cc1`, the IC50 in experiment [2] was > 25 µM.

In the case of `CCCCCCCC/C=C\CCCCCCCC(=O)N[C@H](Cc1ccc(O)cc1)C(=O)CI`, the values for the IC50 in experiment [2], in experiment [3] and in experiment [4] were > 25 µM, > 50 µM and > 50 µM, respectively.

With `CCCCCCCC/C=C\CCCCCCCC(=O)N[C@H](Cc1ccc(O)cc1)C(=O)COC(=O)c1c(Cl)cccc1Cl`, the IC50 in experiment [1] was > 25 µM; in experiment [2], 7.5 µM; in experiment [3], > 50 µM; in experiment [4], > 50 µM.

Regarding `CCCCCCCC/C=C\CCCCCCCC(=O)N[C@@H](Cc1ccc(O)cc1)C(=O)COC(=O)c1c(Cl)cccc1Cl`, the IC50 in experiment [1] was > 25 µM; in experiment [2], 16.1 µM; in experiment [3] it was > 50 µM; in experiment [4], > 50 µM.

A word on the inhibition: it is the change of the read-out against control, counted positive when it falls. Low readings indicate a weak effect, high ones a strong effect. As for `CCCCCCCC/C=C\CCCCCCCC(=O)N[C@H](CO)Cc1ccc(C(=O)c2ccc(O)cc2)cc1`, the inhibition at 5 µM turned out to be 68.6% in experiment [5] and 28.3% in experiment [6]. In addition, the half-inhibitory concentration (IC50) in experiment [2] stood at 10.1 µM. Also, the inhibition at 10 µM turned out to be 73.6% in experiment [7] and 73.2% in experiment [8].

Consider `CCCCCCCC/C=C\CCCCCCCC(=O)N[C@@H](CO)Cc1ccc(C(=O)c2ccc(O)cc2)cc1`, for which the half-maximal inhibitory concentration (IC50) in experiment [2] came to 8.1 µM.

With `CCCCCCCC/C=C\CCCCCCCC(=O)N[C@@H](Cc1ccc(O)cc1)C(=O)CCl`, the IC50 in experiment [1] is > 25 µM; in experiment [2], 10 µM; in experiment [3], > 50 µM; in experiment [4], > 50 µM.

As for `CCCCCCCC/C=C\CCCCCCCC(=O)N[C@H](Cc1ccc(O)cc1)C(=O)CCl`, the IC50 in experiment [2] is > 25 µM; in experiment [3], > 50 µM; in experiment [4] it was > 50 µM.

Regarding `N#CCCCCCCCC/C=C\CCCCCCCC(=O)N[C@H](CO)Cc1ccc(O)cc1`, the IC50 in experiment [2] was found to be 23.1 µM.

In the case of `CCCCCCCC/C=C\CCCCCCCC(=O)N[C@@H](CO)Cc1ccc(C(=O)C=[N+]=[N-])cc1`, the half-maximal inhibitory concentration (IC50) in experiment [2] is > 25 µM.

In the case of `[N-]=[N+]=Nc1ccc(I)cc1C(=O)OCC/C=C\CCCCCCCC(=O)N[C@H](CO)Cc1ccc(O)cc1`, the 50% inhibitory concentration (IC50) in experiment [2] was 11 µM; in experiment [3], > 50 µM; in experiment [4] it was > 50 µM. Also, the inhibition at 10 µM in experiment [7] came out at 32.8%; in experiment [8], 60%.

Regarding `CCCCCCCC/C=C\CCCCCCCC(=O)N[C@H](CO)Cc1ccc(C(=O)C=[N+]=[N-])cc1`, in experiment [2], the IC50 is > 25 µM.

`CCCCCCCC/C=C\CCCCCCCC(=O)N[C@H](CO)Cc1ccc(C(=O)c2ccccc2)cc1`: the results for the inhibition at 5 µM in experiment [5] and in experiment [6] were 30.3% and 37.5%, respectively. Further, the concentration for half-maximal inhibition (IC50) in experiment [2] stood at 6 µM. The values for the inhibition at 10 µM in experiment [7] and in experiment [8] were 65.8% and 57.2%, respectively.

In the case of `CCCCCCCC/C=C/CCCCCCCC(=O)N[C@H](CO)Cc1ccc(C(=O)c2ccccc2)cc1`, the 50% inhibitory concentration (IC50) in experiment [2] was 10 µM.

Take `O=C(CCCCCCC/C=C\CCCCCCCCI)N[C@@H](CO)Cc1ccc(O)cc1`: the IC50 in experiment [1] is > 25 µM; in experiment [2], 14 µM.

For `O=C(CCCCCCC/C=C\CCCCCCCCBr)N[C@@H](CO)Cc1ccc(O)cc1`, the concentration for half-maximal inhibition (IC50) in experiment [2] amounted to 20.1 µM.

Take `O=C(CCCCCCC/C=C\CCOC(=O)c1ccccc1)N[C@H](CO)Cc1ccc(O)cc1`: the IC50 is > 25 µM in experiment [2], > 50 µM in experiment [3] and > 50 µM in experiment [4].

Take `N#CCCCCCCCC/C=C\CCCCCCCC(=O)N[C@@H](CO)Cc1ccc(O)cc1`: the IC50 in experiment [2] is > 25 µM.

Turning to `CCCCCCCC/C=C\CCCCCCCC(=O)N[C@@H](Cc1ccc(O)cc1)C(=O)CI`, the values for the concentration for half-maximal inhibition (IC50) in experiment [2], in experiment [3] and in experiment [4] were > 25 µM, > 50 µM and > 50 µM, respectively.
